Source: ChEMBL document CHEMBL2311435, “Development of 18F-labeled picolinamide probes for PET imaging of malignant melanoma” (J Med Chem, 2013)

Experiments:
Liver = assay: Biodistribution in liver of C57BL/6 mouse xenografted with mouse B16F10 cells at 3.7 MBq, iv after 2 hrs by gamma-scintillation counting analysis; type: ADME, organism-based, B16-F10; details: in vivo
Method in brief: (§1)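 1.0 × 10^6 B16F10 cells in PBS injected subcutaneously into the right shoulder of C57BL/6 mice, grown to 0.5 cm (~10 day). Tail-vein injection of about 3.7 MBq (100 μCi) 18F probe in PBS (0.1 M, pH 7.4). Killed at 1.0 or 2.0 h p.i. (n = 4 per group). Tissues excised, weighed and gamma-counted; uptake expressed as %ID/g, mean ± SD.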

Bone = assay: Biodistribution in bone of C57BL/6 mouse xenografted with mouse B16F10 cells at 3.7 MBq, iv after 2 hrs by gamma-scintillation counting analysis; type: ADME, organism-based, Bone element, B16-F10; details: in vivo; method in brief: as §1
Intestine [1] = assay: Biodistribution in intestine of C57BL/6 mouse xenografted with mouse B16F10 cells at 3.7 MBq, iv after 1 hr by gamma-scintillation counting analysis; type: ADME, organism-based, B16-F10; details: in vivo; method in brief: as §1
Nucleic Acid [2] = assay: Ratio of drug uptake in tumor to blood of C57BL/6 mouse xenografted with mouse B16F10 cells at 3.7 MBq, iv after 2 hrs by gamma-scintillation counting analysis; type: ADME, organism-based, B16-F10; details: tumour
Method in brief: (§2)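 Same subcutaneous B16F10 model and tail-vein dose of about 3.7 MBq (100 μCi), n = 4 per group. Dissection at 1 or 2 h p.i. Gamma-counter %ID/g of tumor divided by that of blood, lung, liver or muscle, given as mean ± SD.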

Nucleic Acid [3] = assay: Ratio of drug uptake in tumor to muscle of C57BL/6 mouse xenografted with mouse B16F10 cells at 3.7 MBq, iv after 2 hrs by gamma-scintillation counting analysis; type: ADME, organism-based, B16-F10; details: in vivo; method in brief: as §2
Spleen = assay: Biodistribution in spleen of C57BL/6 mouse xenografted with mouse B16F10 cells at 3.7 MBq, iv after 2 hrs by gamma-scintillation counting analysis; type: ADME, organism-based, B16-F10; details: in vivo; method in brief: as §1
Intestine [4] = assay: Biodistribution in intestine of C57BL/6 mouse xenografted with mouse B16F10 cells at 3.7 MBq, iv after 2 hrs by gamma-scintillation counting analysis; type: ADME, organism-based, B16-F10; details: in vivo; method in brief: as §1
Mus musculus [5] = assay: Biodistribution in tumor of C57BL/6 mouse xenografted with mouse B16F10 cells at 3.7 MBq, iv after 2 hrs by gamma-scintillation counting analysis; type: ADME, organism-based, Neoplasm, B16-F10; details: in vivo; method in brief: as §1
Mus musculus [6] = assay: Biodistribution in eye of C57BL/6 mouse xenografted with mouse B16F10 cells at 3.7 MBq, iv after 2 hrs by gamma-scintillation counting analysis; type: ADME, organism-based, B16-F10; details: in vivo; method in brief: as §1
Blood [7] = assay: Biodistribution in blood of C57BL/6 mouse xenografted with mouse B16F10 cells at 3.7 MBq, iv after 1 hr by gamma-scintillation counting analysis; type: ADME, organism-based, B16-F10; details: in vivo; method in brief: as §1
Kidney = assay: Biodistribution in kidney of C57BL/6 mouse xenografted with mouse B16F10 cells at 3.7 MBq, iv after 2 hrs by gamma-scintillation counting analysis; type: ADME, organism-based, B16-F10; details: in vivo; method in brief: as §1
Stomach = assay: Biodistribution in stomach of C57BL/6 mouse xenografted with mouse B16F10 cells at 3.7 MBq, iv after 2 hrs by gamma-scintillation counting analysis; type: ADME, organism-based, B16-F10; details: in vivo; method in brief: as §1
Heart = assay: Biodistribution in heart of C57BL/6 mouse xenografted with mouse B16F10 cells at 3.7 MBq, iv after 1 hr by gamma-scintillation counting analysis; type: ADME, organism-based, B16-F10; details: in vivo; method in brief: as §1
Blood [8] = assay: Biodistribution in blood of C57BL/6 mouse xenografted with mouse B16F10 cells at 3.7 MBq, iv after 2 hrs by gamma-scintillation counting analysis; type: ADME, organism-based, B16-F10; details: in vivo; method in brief: as §1
Nucleic Acid [9] = assay: Ratio of drug uptake in tumor to liver of C57BL/6 mouse xenografted with mouse B16F10 cells at 3.7 MBq, iv after 1 hr by gamma-scintillation counting analysis; type: ADME, organism-based, B16-F10; details: in vivo; method in brief: as §2
Pancreas = assay: Biodistribution in pancreas of C57BL/6 mouse xenografted with mouse B16F10 cells at 3.7 MBq, iv after 2 hrs by gamma-scintillation counting analysis; type: ADME, organism-based, B16-F10; details: in vivo; method in brief: as §1
Muscle tissue = assay: Biodistribution in muscle of C57BL/6 mouse xenografted with mouse B16F10 cells at 3.7 MBq, iv after 2 hrs by gamma-scintillation counting analysis; type: ADME, organism-based, B16-F10; details: in vivo; method in brief: as §1
Mus musculus [10] = assay: Biodistribution in tumor of C57BL/6 mouse xenografted with mouse B16F10 cells at 3.7 MBq, iv after 1 hr by gamma-scintillation counting analysis; type: ADME, organism-based, Neoplasm, B16-F10; details: in vivo; method in brief: as §1
Brain = assay: Biodistribution in brain of C57BL/6 mouse xenografted with mouse B16F10 cells at 3.7 MBq, iv after 2 hrs by gamma-scintillation counting analysis; type: ADME, organism-based, B16-F10; details: in vivo; method in brief: as §1
Zone of skin = assay: Biodistribution in skin of C57BL/6 mouse xenografted with mouse B16F10 cells at 3.7 MBq, iv after 1 hr by gamma-scintillation counting analysis; type: ADME, organism-based, B16-F10; details: in vivo; method in brief: as §1

Question: Which Drug uptake (Liver) does the source give for `CCN(CC)CCNC(=O)c1cc([18F])ccn1` here?
Answer: 1.41 % ID/g

Question: And the Drug uptake (Bone)?
Answer: 10.27 % ID/g

Question: And the Drug uptake (Intestine [1])?
Answer: 2.28 % ID/g

Question: What about the Ratio (Nucleic Acid [2]) of the same molecule?
Answer: 44.33

Question: And the Ratio (Nucleic Acid [3])?
Answer: 27.75

Question: What about the Drug uptake (Spleen) of the same molecule?
Answer: 0.31 % ID/g

Question: What about the Drug uptake (Intestine [4]) of the same molecule?
Answer: 0.98 % ID/g

Question: What about the Drug uptake (Mus musculus [5]) of the same molecule?
Answer: 8.66 % ID/g

Question: And the Drug uptake (Mus musculus [6])?
Answer: 32.45 % ID/g

Question: And the Drug uptake (Blood [7])?
Answer: 0.33 % ID/g

Question: And the Drug uptake (Kidney)?
Answer: 0.69 % ID/g

Question: And the Drug uptake (Stomach)?
Answer: 1.64 % ID/g

Question: What about the Drug uptake (Heart) of the same molecule?
Answer: 0.6 % ID/g

Question: And the Drug uptake (Blood [8])?
Answer: 0.15 % ID/g

Question: What about the Ratio (Nucleic Acid [9]) of the same molecule?
Answer: 3.85

Question: What about the Drug uptake (Pancreas) of the same molecule?
Answer: 0.44 % ID/g

Question: What about the Drug uptake (Muscle tissue) of the same molecule?
Answer: 0.2 % ID/g

Question: What about the Drug uptake (Mus musculus [10]) of the same molecule?
Answer: 7.54 % ID/g

Question: What about the Drug uptake (Brain) of the same molecule?
Answer: 0.24 % ID/g

Question: What about the Drug uptake (Zone of skin) of the same molecule?
Answer: 0.73 % ID/g
